Test results from ChEMBL document CHEMBL1649396, “Synthesis, biological evaluation of chrysin derivatives as potential immunosuppressive agents” (Eur J Med Chem, 2011).

How the values were obtained:
[1] = Cytotoxicity against BALB/c mouse T cells after 48 hrs by MTT assay; format: cell-based, T-cell
Procedure, shortened: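 Lymph node cells from female BALB/c mice, 6-8 weeks old and specific-pathogen-free, plated at 5 × 10⁵ cells/well with graded compound for 48 h. Medium was RPMI 1640 with 10% fetal calf serum and penicillin/streptomycin, at 37 °C under 5% CO₂. MTT (4 mg/mL in PBS) was added 4 h before the end. Formazan was dissolved in DMSO and read at OD540. CC50 is the concentration reducing viability to 50%.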

[2] = Immunosuppressive activity in BALB/c mouse T cells assessed as inhibition of anti-CD3/anti-CD28-stimulated cell proliferation after 72 hrs by MTT assay; format: functional, cell-based
Procedure, shortened: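 Female BALB/c mouse lymph node cells, 5 × 10⁵/well, stimulated with anti-CD3/anti-CD28 alongside graded compound for 72 h. MTT (4 mg/mL in PBS) was added 4 h before harvest. Formazan was dissolved in DMSO and read at 540 nm.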

[3] = test system: T-cell; experiment: Selectivity index, ratio of CC50 for BALB/c mouse T cells to IC50 for immunosuppressive activity in BALB/c mouse T cells; format: functional
[4] = test system: T-cell; experiment: Immunosuppressive activity in anti-CD3/anti-CD28-stimulated BALB/c mouse T cells assessed as viable cells at 4 uM after 48 hrs by FACS analysis; format: functional; settings: read-out: Activity
Procedure, shortened: (§1)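 Lymph node cells isolated from naive BALB/c mice, cultured with anti-CD3/anti-CD28 plus compound at 1, 2, 4 or 8 µM for 48 h. Cells were stained with Annexin V-FITC and propidium iodide and analysed by flow cytometry to give apoptotic, necrotic and viable fractions.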

[5] = test system: T-cell; experiment: Immunosuppressive activity in anti-CD3/anti-CD28-stimulated BALB/c mouse T cells assessed as early apoptotic cells at 8 uM after 48 hrs by FACS analysis; format: functional; procedure, shortened: as §1
[6] = test system: T-cell; experiment: Immunosuppressive activity in anti-CD3/anti-CD28-stimulated BALB/c mouse T cells assessed as late apoptotic cells at 8 uM after 48 hrs by FACS analysis; format: functional; procedure, shortened: as §1
[7] = test system: T-cell; experiment: Immunosuppressive activity in anti-CD3/anti-CD28-stimulated BALB/c mouse T cells assessed as non-viable necrotic cells at 8 uM after 48 hrs by FACS analysis; format: functional; procedure, shortened: as §1
[8] = test system: T-cell; experiment: Immunosuppressive activity in anti-CD3/anti-CD28-stimulated BALB/c mouse T cells assessed as viable cells at 8 uM after 48 hrs by FACS analysis; format: functional; settings: read-out: Activity; procedure, shortened: as §1
[9] = test system: T-cell; experiment: Immunosuppressive activity in anti-CD3/anti-CD28-stimulated BALB/c mouse T cells assessed as induction of apoptosis after 48 hrs by FACS analysis; format: functional, cell-based; procedure, shortened: as §1
[10] = Toxicity in po dosed BALB/c mouse; format: organism-based; settings: in vivo
Procedure, shortened: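 Acute oral toxicity in female SPF BALB/c mice, 6–8 weeks old, by OECD 425 up-and-down procedure. Food withheld 3–4 h before and 1–2 h after dosing. Animals dosed one at a time at 24 h intervals, dose raised after survival and lowered after death, four more dosed after reversal. 35 animals in total. LD₅₀ estimated by maximum likelihood with AOT425StatPgm.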

[11] = test system: K562; experiment: Cytotoxicity against human K562 cells after 48 hrs by MTT assay; format: functional, cell-based; settings: K562, 48 h
Procedure, shortened: (§2)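 Cells seeded at 5 × 10⁵ per well and exposed to a range of compound concentrations for 48 h. MTT (4 mg/mL in PBS) added 4 h before end of incubation. Medium replaced by DMSO to dissolve formazan, absorbance read at 540 nm. Value reported as IC₅₀.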

[12] = test system: KB; experiment: Cytotoxicity against human KB cells after 48 hrs by MTT assay; format: functional, cell-based; procedure, shortened: as §2
[13] = test system: HepG2; experiment: Cytotoxicity against human HepG2 cells after 48 hrs by MTT assay; format: functional, cell-based; settings: HepG2, 48 h; procedure, shortened: as §2
[14] = Cytotoxicity against human L02 cells after 48 hrs by MTT assay; format: cell-based; settings: L02, 48 h; procedure, shortened: as §2
[15] = test system: T-cell; experiment: Immunosuppressive activity in anti-CD3/anti-CD28-stimulated BALB/c mouse T cells assessed as early apoptotic cells at 1 uM after 48 hrs by FACS analysis; format: functional; procedure, shortened: as §1
[16] = test system: T-cell; experiment: Immunosuppressive activity in anti-CD3/anti-CD28-stimulated BALB/c mouse T cells assessed as late apoptotic cells at 1 uM after 48 hrs by FACS analysis; format: functional; procedure, shortened: as §1
[17] = test system: T-cell; experiment: Immunosuppressive activity in anti-CD3/anti-CD28-stimulated BALB/c mouse T cells assessed as non-viable necrotic cells at 1 uM after 48 hrs by FACS analysis; format: functional; procedure, shortened: as §1
[18] = test system: T-cell; experiment: Immunosuppressive activity in anti-CD3/anti-CD28-stimulated BALB/c mouse T cells assessed as viable cells at 1 uM after 48 hrs by FACS analysis; format: functional; settings: read-out: Activity; procedure, shortened: as §1
[19] = test system: T-cell; experiment: Immunosuppressive activity in anti-CD3/anti-CD28-stimulated BALB/c mouse T cells assessed as early apoptotic cells at 2 uM after 48 hrs by FACS analysis; format: functional; procedure, shortened: as §1
[20] = test system: T-cell; experiment: Immunosuppressive activity in anti-CD3/anti-CD28-stimulated BALB/c mouse T cells assessed as late apoptotic cells at 2 uM after 48 hrs by FACS analysis; format: functional; procedure, shortened: as §1
[21] = test system: T-cell; experiment: Immunosuppressive activity in anti-CD3/anti-CD28-stimulated BALB/c mouse T cells assessed as non-viable necrotic cells at 2 uM after 48 hrs by FACS analysis; format: functional; procedure, shortened: as §1
[22] = test system: T-cell; experiment: Immunosuppressive activity in anti-CD3/anti-CD28-stimulated BALB/c mouse T cells assessed as viable cells at 2 uM after 48 hrs by FACS analysis; format: functional; settings: read-out: Activity; procedure, shortened: as §1
[23] = test system: T-cell; experiment: Immunosuppressive activity in anti-CD3/anti-CD28-stimulated BALB/c mouse T cells assessed as early apoptotic cells at 4 uM after 48 hrs by FACS analysis; format: functional; procedure, shortened: as §1
[24] = test system: T-cell; experiment: Immunosuppressive activity in anti-CD3/anti-CD28-stimulated BALB/c mouse T cells assessed as late apoptotic cells at 4 uM after 48 hrs by FACS analysis; format: functional; procedure, shortened: as §1
[25] = test system: T-cell; experiment: Immunosuppressive activity in anti-CD3/anti-CD28-stimulated BALB/c mouse T cells assessed as non-viable necrotic cells at 4 uM after 48 hrs by FACS analysis; format: functional; procedure, shortened: as §1

With `COC(=O)c1ccccc1OC(=O)COc1cc(O)c2c(=O)cc(-c3ccccc3)oc2c1` the CC50 at 48 h [1] was 265 µM, the IC50 [2] was 28.5 µM and the “Ratio CC50/IC50” value [3] was 9.28.
For `COC(=O)c1cc(Br)ccc1OC(=O)COc1cc(O)c2c(=O)cc(-c3ccccc3)oc2c1`, the viability at 4 µM [4] was 54.5%, the Activity [5] was 1.56% and the Activity [6] was 40.95%. For the same molecule, the Activity [7] was 7.41%, the viability at 8 µM [8] was 50.1% and the Activity [9] was “Dose-dependent effect”. The LD50 [10] was 738 mg/kg, the IC50 [11] was 0.47 µM and the IC50 [12] was 790 nM. For the same molecule, the IC50 [13] was 610 nM, the IC50 [14] was 274 µM and the CC50 at 48 h [1] was > 450 µM. The IC50 [2] was 0.78 µM, the “Ratio CC50/IC50” value [3] was >576.92 and the Activity [15] was 3.79%. The Activity [16] was 15.66%, the Activity [17] was 3.56% and the viability at 1 µM [18] was 77%. It also gave an Activity [19] of 2.12%, an Activity [20] of 30.09% and an Activity [21] of 3.61%. It also gave a viability at 2 µM [22] of 64.2%, an Activity [23] of 3.14% and an Activity [24] of 38.7%. It also gave an Activity [25] of 3.69%.
With `COC(=O)c1ccc(Br)cc1OC(=O)COc1cc(O)c2c(=O)cc(-c3ccccc3)oc2c1` the CC50 at 48 h [1] was 326 µM, the IC50 [2] was 17.6 µM and the “Ratio CC50/IC50” value [3] was 18.54.
With `O=C(COc1cc(O)c2c(=O)cc(-c3ccccc3)oc2c1)Oc1cccc(F)c1C(=O)O` the CC50 at 48 h [1] was 319 µM, the IC50 [2] was 40.3 µM and the “Ratio CC50/IC50” value [3] was 7.91.
For `O=C(COc1cc(O)c2c(=O)cc(-c3ccccc3)oc2c1)Oc1cc(Br)cc(Br)c1C(=O)O`, the CC50 at 48 h [1] was 398 µM, the IC50 [2] was 45.7 µM and the “Ratio CC50/IC50” value [3] was 8.69.
With `Cc1cccc(C(=O)O)c1OC(=O)COc1cc(O)c2c(=O)cc(-c3ccccc3)oc2c1` the CC50 at 48 h [1] was 299 µM, the IC50 [2] was 39.1 µM and the “Ratio CC50/IC50” value [3] was 7.65.
In the case of `O=C(COc1cc(O)c2c(=O)cc(-c3ccccc3)oc2c1)Oc1cccc(Br)c1C(=O)O`, the CC50 at 48 h [1] is reported as 388 µM, the IC50 [2] is reported as 41.7 µM and the “Ratio CC50/IC50” value [3] is reported as 9.28.
With `O=C(COc1cc(O)c2c(=O)cc(-c3ccccc3)oc2c1)Oc1c(Cl)cccc1C(=O)O` the CC50 at 48 h [1] was 366 µM, the IC50 [2] was 38.7 µM and the “Ratio CC50/IC50” value [3] was 9.45.
Work on `O=c1[nH]cc(F)c(=O)[nH]1` [FLUOROURACIL] yielded an IC50 [11] of 38 µM, an IC50 [12] of 2160 nM and an IC50 [13] of 2780 nM. It also gave an IC50 [14] of 56 µM.
For `COC(=O)c1ccc(Cl)cc1OC(=O)COc1cc(O)c2c(=O)cc(-c3ccccc3)oc2c1`, the CC50 at 48 h [1] was 265 µM, the IC50 [2] was 12.4 µM and the “Ratio CC50/IC50” value [3] was 21.43.
In the case of `Cc1cccc(OC(=O)COc2cc(O)c3c(=O)cc(-c4ccccc4)oc3c2)c1C(=O)O`, the CC50 at 48 h [1] is reported as 298 µM, the IC50 [2] is reported as 37.2 µM and the “Ratio CC50/IC50” value [3] is reported as 8.02.
For `COC(=O)c1cc(Cl)ccc1OC(=O)COc1cc(O)c2c(=O)cc(-c3ccccc3)oc2c1`, the CC50 at 48 h [1] was > 436 µM, the IC50 [2] was 3.74 µM and the “Ratio CC50/IC50” value [3] was >116.57.
With `O=C(COc1cc(O)c2c(=O)cc(-c3ccccc3)oc2c1)Oc1cccc(O)c1C(=O)O` the CC50 at 48 h [1] was 338 µM, the IC50 [2] was 38.2 µM and the “Ratio CC50/IC50” value [3] was 8.83.
In the case of `O=C(COc1cc(O)c2c(=O)cc(-c3ccccc3)oc2c1)Oc1c(Br)cccc1C(=O)O`, the CC50 at 48 h [1] is reported as 379 µM, the IC50 [2] is reported as 40.6 µM and the “Ratio CC50/IC50” value [3] is reported as 9.31.
With `O=C(COc1cc(O)c2c(=O)cc(-c3ccccc3)oc2c1)Oc1cc(Cl)cc(Cl)c1C(=O)O` the CC50 at 48 h [1] was 345 µM, the IC50 [2] was 43.6 µM and the “Ratio CC50/IC50” value [3] was 7.92.
For `COC(=O)c1cc(O)ccc1OC(=O)COc1cc(O)c2c(=O)cc(-c3ccccc3)oc2c1`, the CC50 at 48 h [1] was 263 µM, the IC50 [2] was 29.5 µM and the “Ratio CC50/IC50” value [3] was 8.94.
In the case of `O=C(COc1cc(O)c2c(=O)cc(-c3ccccc3)oc2c1)Oc1cccc(Cl)c1C(=O)O`, the CC50 at 48 h [1] is reported as 366 µM, the IC50 [2] is reported as 38.9 µM and the “Ratio CC50/IC50” value [3] is reported as 9.39.
For `O=c1cc(-c2ccccc2)oc2cc(O)cc(O)c12` [CHRYSIN], the CC50 at 48 h [1] was 428 µM, the IC50 [2] was 44.2 µM and the “Ratio CC50/IC50” value [3] was 9.7.
In the case of `COC(=O)c1cc(F)ccc1OC(=O)COc1cc(O)c2c(=O)cc(-c3ccccc3)oc2c1`, the CC50 at 48 h [1] is reported as 389 µM, the IC50 [2] is reported as 6.82 µM and the “Ratio CC50/IC50” value [3] is reported as 50.08.
With `COC(=O)c1ccc(C)cc1OC(=O)COc1cc(O)c2c(=O)cc(-c3ccccc3)oc2c1` the CC50 at 48 h [1] was 250 µM, the IC50 [2] was 31.1 µM and the “Ratio CC50/IC50” value [3] was 8.04.
For `COC(=O)c1cccc(OC)c1OC(=O)COc1cc(O)c2c(=O)cc(-c3ccccc3)oc2c1`, the CC50 at 48 h [1] was 196 µM, the IC50 [2] was 36.8 µM and the “Ratio CC50/IC50” value [3] was 5.34.
For `COC(=O)c1cc(C)ccc1OC(=O)COc1cc(O)c2c(=O)cc(-c3ccccc3)oc2c1`, the CC50 at 48 h [1] was 306 µM, the IC50 [2] was 25.7 µM and the “Ratio CC50/IC50” value [3] was 11.93.
